Calls of active or inactive are those of the source. The rule behind the calls is not given here.
What was measured:
[1] = Cytotoxicity against HLF assessed as growth inhibition after 72 hrs by MTT assay; type: functional; conditions: Homo sapiens
[2] = test system: HCT-116; assay: Cytotoxicity against human HCT116 cells assessed as growth inhibition after 72 hrs by MTT assay; type: functional, cell-based; conditions: HCT-116, 72 h
[3] = test system: MDA-MB-231; assay: Cytotoxicity against human MDA-MB-231 cells assessed as growth inhibition after 72 hrs by MTT assay; type: functional, cell-based; conditions: MDA-MB-231, 72 h
[4] = biological target: T1, DNA topoisomerase 1 (Homo sapiens) (UniProt P11387); assay: Inhibition of topoisomerase1 (unknown origin)-mediated pBR322 DNA relaxation at 50 uM after 15 mins by agarose gel electrophoresis
T1 sequence (whole entry): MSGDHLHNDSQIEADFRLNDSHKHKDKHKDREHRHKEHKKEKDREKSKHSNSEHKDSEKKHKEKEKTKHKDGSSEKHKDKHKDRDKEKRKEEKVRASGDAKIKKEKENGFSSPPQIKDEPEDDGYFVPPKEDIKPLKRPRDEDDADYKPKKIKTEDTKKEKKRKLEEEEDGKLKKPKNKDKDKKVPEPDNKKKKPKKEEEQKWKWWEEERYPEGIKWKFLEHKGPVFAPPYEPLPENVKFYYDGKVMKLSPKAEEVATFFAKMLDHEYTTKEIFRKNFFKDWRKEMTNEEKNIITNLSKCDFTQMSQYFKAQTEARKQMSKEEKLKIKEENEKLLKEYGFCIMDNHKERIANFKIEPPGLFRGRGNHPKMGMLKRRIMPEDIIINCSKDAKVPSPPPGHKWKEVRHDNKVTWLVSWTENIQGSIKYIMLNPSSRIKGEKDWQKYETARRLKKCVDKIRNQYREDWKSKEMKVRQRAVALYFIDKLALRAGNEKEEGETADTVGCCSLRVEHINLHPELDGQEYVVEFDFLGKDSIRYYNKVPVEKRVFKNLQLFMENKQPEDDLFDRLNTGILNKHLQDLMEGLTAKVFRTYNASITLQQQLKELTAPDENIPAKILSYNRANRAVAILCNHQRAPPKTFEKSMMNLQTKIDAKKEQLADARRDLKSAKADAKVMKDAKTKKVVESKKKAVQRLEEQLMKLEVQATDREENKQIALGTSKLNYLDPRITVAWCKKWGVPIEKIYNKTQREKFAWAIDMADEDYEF
In short: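 Relaxation of supercoiled pBR322 plasmid by purified Top1 with compound at 50 μM; camptothecin 50 μM as reference; DNA-only and DNA + enzyme lanes as controls; gel read-out; repeated 3 times.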

[5] = biological target: DNA topoisomerase 2-alpha (Homo sapiens) (UniProt P11388); assay: Inhibition of topoisomerase-2alpha (unknown origin)-mediated pBR322 DNA relaxation at 50 uM after 30 mins by agarose gel electrophoresis
DNA topoisomerase 2-alpha (Homo sapiens), sequence (P11388 whole entry): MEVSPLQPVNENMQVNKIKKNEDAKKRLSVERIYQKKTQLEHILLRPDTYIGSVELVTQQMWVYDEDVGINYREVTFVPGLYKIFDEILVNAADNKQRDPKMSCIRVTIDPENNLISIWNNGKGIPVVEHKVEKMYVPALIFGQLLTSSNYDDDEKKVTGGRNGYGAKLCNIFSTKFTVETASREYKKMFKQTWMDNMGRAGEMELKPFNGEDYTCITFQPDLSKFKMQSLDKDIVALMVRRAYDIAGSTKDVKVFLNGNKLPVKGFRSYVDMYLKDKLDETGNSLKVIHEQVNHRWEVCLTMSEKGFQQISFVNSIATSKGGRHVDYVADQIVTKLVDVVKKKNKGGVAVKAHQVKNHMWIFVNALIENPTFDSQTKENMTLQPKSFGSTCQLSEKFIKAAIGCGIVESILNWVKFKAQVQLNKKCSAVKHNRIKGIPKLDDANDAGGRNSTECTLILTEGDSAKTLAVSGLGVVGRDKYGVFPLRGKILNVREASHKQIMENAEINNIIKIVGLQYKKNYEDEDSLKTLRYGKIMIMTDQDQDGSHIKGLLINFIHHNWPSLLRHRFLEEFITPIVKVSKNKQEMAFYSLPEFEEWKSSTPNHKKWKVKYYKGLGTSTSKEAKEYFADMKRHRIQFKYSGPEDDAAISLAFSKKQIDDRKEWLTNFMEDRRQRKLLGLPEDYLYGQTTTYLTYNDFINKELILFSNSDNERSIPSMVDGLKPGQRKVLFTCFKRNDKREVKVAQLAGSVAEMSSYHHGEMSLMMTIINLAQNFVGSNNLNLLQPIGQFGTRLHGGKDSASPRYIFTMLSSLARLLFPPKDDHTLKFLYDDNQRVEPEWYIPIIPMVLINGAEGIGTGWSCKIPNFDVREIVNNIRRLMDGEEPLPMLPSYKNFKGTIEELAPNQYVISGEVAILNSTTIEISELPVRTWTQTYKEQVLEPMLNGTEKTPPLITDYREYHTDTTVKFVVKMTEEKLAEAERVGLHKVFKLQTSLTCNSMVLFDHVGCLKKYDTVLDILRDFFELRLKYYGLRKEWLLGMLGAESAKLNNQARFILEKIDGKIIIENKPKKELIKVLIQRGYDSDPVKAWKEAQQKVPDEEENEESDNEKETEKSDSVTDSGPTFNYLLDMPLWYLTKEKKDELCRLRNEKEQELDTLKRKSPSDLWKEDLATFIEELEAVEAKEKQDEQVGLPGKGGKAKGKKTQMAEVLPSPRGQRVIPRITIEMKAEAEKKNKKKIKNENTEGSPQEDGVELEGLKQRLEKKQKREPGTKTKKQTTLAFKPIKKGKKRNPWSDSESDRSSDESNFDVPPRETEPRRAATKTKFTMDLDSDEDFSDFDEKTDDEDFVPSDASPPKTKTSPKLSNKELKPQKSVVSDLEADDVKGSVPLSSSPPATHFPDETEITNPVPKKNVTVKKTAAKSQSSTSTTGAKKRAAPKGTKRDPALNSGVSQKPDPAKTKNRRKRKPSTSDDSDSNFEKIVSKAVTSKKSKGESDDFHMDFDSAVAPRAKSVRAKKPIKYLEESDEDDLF
In short: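 Purified Top2α relaxation of supercoiled pBR322 plasmid with compound at 50 μM; etoposide 50 μM as reference; DNA-only and DNA + enzyme lanes as controls; gel read-out; repeated 3 times.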

[6] = biological target: Histone deacetylase 1 (Homo sapiens, UniProt Q13547); assay: Inhibition of recombinant full length human HDAC1 (1 to 482) expressed in baculovirus infected insect Sf9 cells using fluorogenic HDAC substrate 3 after 30 mins by fluorescence assay
Histone deacetylase 1, sequence (Q13547 whole entry): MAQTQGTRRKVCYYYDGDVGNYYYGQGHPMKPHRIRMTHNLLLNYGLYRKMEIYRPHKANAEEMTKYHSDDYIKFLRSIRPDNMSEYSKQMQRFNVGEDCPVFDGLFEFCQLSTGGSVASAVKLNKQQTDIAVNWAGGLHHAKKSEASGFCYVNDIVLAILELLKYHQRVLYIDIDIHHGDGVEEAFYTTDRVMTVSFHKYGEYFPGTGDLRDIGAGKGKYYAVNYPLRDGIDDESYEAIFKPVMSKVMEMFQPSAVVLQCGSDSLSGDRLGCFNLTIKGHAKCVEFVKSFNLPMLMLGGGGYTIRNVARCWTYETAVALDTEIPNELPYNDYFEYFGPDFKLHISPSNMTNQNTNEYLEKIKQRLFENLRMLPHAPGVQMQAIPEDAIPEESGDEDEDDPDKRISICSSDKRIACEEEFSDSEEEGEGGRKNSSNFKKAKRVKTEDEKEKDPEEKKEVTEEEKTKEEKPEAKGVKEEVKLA

[7] = test system: HCT-116; assay: Induction of apoptosis in human HCT116 cells assessed as early apoptotic cells at 5 uM after 24 hrs by annexin V-FITC/propidium iodide staining-based flow cytometric analysis (reference value: 2.27%); type: functional
[8] = biological target: T2, Histone deacetylase 8 (Homo sapiens, UniProt Q9BY41); assay: Inhibition of recombinant C-terminal His-tagged full length human HDAC8 expressed in baculovirus infected insect Sf9 cells using fluorogenic HDAC class 2a substrate after 30 mins by fluorescence assay
T2 sequence (Q9BY41 whole entry): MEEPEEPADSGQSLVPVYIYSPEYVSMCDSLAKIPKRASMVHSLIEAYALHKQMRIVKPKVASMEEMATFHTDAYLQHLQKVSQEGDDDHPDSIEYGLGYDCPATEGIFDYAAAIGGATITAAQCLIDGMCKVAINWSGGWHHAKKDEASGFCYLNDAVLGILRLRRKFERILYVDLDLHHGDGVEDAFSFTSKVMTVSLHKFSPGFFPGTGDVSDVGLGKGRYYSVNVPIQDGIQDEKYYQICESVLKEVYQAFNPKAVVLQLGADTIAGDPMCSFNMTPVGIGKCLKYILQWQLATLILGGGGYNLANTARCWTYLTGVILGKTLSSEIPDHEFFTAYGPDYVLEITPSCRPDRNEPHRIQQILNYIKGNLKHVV

[9] = biological target: T3, Protein deacetylase HDAC6 (Homo sapiens, UniProt Q9UBN7); assay: Inhibition of recombinant N-terminal GST-tagged full length human HDAC6 expressed in baculovirus infected insect Sf9 cells using fluorogenic HDAC substrate 3 after 30 mins by fluorescence assay
T3 sequence (Q9UBN7 whole entry): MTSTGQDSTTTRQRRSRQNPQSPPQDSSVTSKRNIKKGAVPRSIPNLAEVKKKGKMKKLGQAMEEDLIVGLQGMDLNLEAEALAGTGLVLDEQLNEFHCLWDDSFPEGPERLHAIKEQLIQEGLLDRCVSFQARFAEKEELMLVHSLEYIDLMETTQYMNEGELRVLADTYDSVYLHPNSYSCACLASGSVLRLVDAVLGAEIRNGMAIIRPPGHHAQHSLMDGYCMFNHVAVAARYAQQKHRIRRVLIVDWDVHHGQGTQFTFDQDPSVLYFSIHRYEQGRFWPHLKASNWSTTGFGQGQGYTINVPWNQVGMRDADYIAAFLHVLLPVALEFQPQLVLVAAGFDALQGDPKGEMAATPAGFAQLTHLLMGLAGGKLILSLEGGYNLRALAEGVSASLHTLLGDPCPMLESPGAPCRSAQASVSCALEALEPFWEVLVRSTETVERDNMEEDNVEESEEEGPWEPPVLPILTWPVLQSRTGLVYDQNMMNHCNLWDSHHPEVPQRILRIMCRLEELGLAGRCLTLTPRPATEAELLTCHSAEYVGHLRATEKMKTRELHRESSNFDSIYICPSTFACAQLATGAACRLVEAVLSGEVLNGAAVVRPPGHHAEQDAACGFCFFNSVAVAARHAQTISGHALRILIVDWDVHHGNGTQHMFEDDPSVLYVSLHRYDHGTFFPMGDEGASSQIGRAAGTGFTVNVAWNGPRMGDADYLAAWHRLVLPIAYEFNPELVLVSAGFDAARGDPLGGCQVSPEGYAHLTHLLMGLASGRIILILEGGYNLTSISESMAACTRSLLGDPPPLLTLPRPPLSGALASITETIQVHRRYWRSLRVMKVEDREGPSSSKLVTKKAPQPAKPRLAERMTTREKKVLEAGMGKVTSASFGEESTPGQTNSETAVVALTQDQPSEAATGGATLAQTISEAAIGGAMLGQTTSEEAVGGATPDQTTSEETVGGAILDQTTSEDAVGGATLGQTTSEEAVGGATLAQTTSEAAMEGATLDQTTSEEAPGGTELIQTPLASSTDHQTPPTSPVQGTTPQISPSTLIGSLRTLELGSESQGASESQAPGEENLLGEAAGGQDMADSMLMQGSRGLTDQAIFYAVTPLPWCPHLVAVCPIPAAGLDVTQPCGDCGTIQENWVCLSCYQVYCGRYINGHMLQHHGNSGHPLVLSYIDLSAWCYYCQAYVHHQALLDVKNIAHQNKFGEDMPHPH

[10] = biological target: Histone deacetylase 3/Nuclear receptor corepressor 2 (HDAC3/NCoR2) (Homo sapiens, UniProt O15379); assay: Inhibition of recombinant C-terminal His-tagged full length human HDAC3/NcoR2 complex expressed in baculovirus infected insect Sf9 cells using fluorogenic HDAC substrate 3 after 30 mins by fluorescence assay
Histone deacetylase 3/Nuclear receptor corepressor 2 (HDAC3/NCoR2), sequence (O15379 whole entry): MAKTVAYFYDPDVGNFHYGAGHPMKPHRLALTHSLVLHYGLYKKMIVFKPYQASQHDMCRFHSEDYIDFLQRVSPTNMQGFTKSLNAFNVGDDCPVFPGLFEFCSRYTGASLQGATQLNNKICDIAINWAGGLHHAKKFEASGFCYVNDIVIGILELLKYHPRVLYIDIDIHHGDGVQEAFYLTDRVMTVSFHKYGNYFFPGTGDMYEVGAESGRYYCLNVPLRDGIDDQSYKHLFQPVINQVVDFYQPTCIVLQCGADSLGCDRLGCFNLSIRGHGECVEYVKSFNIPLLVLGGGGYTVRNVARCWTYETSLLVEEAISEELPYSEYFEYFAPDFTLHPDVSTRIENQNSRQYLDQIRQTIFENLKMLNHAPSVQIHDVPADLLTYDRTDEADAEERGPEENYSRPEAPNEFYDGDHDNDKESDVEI
Histone deacetylase 3/Nuclear receptor corepressor 2 (HDAC3/NCoR2), sequence (Q9Y618 whole entry, further chain): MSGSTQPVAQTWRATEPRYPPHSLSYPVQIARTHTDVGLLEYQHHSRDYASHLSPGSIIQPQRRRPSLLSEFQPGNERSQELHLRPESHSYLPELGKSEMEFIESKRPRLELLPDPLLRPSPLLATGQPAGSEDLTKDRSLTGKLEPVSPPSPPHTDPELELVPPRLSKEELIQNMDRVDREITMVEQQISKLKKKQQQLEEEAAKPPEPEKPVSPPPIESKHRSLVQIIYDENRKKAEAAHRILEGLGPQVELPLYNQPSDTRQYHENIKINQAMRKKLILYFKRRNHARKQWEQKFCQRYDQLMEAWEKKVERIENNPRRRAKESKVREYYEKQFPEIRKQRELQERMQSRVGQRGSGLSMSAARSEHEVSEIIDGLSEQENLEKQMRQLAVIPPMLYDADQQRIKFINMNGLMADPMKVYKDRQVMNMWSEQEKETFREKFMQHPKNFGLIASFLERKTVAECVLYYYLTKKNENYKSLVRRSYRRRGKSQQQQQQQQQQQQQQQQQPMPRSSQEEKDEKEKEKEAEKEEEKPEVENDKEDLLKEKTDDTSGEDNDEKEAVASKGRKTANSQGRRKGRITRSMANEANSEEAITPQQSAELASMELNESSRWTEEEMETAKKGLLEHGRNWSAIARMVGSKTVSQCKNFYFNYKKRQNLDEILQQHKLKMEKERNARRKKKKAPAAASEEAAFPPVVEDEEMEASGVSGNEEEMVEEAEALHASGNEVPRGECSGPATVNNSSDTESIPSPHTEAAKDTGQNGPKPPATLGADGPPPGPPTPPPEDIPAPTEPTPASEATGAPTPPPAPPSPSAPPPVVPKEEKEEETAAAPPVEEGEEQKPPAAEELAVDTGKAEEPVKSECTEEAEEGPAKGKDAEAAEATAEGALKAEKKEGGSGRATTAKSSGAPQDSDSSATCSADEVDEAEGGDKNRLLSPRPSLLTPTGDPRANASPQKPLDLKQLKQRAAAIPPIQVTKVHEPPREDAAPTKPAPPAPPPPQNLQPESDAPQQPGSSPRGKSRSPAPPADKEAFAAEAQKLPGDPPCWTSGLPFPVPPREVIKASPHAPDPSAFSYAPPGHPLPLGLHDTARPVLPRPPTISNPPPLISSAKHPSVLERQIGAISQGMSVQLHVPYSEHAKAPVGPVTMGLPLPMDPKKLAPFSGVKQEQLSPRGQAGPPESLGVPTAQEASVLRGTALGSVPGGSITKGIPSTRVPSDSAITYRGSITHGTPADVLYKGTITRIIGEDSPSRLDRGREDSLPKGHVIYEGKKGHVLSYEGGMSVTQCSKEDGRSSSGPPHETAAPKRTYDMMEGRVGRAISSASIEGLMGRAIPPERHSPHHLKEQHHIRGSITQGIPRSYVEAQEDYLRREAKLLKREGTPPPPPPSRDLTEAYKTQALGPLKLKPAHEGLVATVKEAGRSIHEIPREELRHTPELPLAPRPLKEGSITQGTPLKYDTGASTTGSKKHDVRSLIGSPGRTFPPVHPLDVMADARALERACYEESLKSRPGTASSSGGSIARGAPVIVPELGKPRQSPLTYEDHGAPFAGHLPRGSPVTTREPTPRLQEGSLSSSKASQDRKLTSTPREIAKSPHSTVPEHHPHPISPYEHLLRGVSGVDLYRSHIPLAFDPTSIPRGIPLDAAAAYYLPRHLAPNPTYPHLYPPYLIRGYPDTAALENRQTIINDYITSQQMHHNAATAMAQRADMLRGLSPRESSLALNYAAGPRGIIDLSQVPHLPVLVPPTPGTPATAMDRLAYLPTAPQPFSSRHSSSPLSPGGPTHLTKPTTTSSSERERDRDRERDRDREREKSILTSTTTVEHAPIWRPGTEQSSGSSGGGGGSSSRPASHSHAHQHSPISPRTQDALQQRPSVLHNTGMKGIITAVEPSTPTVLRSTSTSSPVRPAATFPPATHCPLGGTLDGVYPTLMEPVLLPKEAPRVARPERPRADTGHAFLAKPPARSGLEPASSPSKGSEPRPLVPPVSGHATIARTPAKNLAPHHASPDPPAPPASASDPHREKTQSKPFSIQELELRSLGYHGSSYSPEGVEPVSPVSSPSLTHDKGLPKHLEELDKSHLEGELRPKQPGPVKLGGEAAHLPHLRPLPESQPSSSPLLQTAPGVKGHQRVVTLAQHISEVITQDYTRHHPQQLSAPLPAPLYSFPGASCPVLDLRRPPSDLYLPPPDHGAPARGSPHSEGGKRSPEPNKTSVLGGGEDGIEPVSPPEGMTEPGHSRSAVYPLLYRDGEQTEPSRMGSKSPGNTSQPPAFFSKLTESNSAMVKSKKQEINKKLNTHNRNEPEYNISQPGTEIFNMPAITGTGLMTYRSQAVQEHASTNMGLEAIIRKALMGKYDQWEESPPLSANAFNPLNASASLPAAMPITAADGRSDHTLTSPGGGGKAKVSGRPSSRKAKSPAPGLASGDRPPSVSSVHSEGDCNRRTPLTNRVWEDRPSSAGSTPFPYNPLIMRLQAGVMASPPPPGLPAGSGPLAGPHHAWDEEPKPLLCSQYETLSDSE

[11] = biological target: Histone deacetylase 2 (Homo sapiens, UniProt Q92769); assay: Inhibition of recombinant C-terminal His-tagged full length human HDAC2 expressed in baculovirus infected insect Sf9 cells using fluorogenic HDAC substrate 3 after 30 mins by fluorescence assay; type: cell-based
[12] = test system: HCT-116; assay: Induction of apoptosis in human HCT116 cells assessed as late apoptotic cells at 5 uM after 24 hrs by annexin V-FITC/propidium iodide staining-based flow cytometric analysis (reference value: 1.05%); type: functional
[13] = test system: HCT-116; assay: Induction of apoptosis in human HCT116 cells assessed as necrotic cells at 5 uM after 24 hrs by annexin V-FITC/propidium iodide staining-based flow cytometric analysis (reference value: 8%); type: functional
[14] = test system: HCT-116; assay: Induction of apoptosis in human HCT116 cells assessed as early apoptotic cells at 5 uM after 48 hrs by annexin V-FITC/propidium iodide staining-based flow cytometric analysis (reference value: 2.76%); type: functional
[15] = test system: HCT-116; assay: Induction of apoptosis in human HCT116 cells assessed as late apoptotic cells at 5 uM after 48 hrs by annexin V-FITC/propidium iodide staining-based flow cytometric analysis (reference value: 3.03%); type: functional
[16] = test system: HCT-116; assay: Induction of apoptosis in human HCT116 cells assessed as necrotic cells at 5 uM after 48 hrs by annexin V-FITC/propidium iodide staining-based flow cytometric analysis (reference value: 5.25%); type: functional
[17] = biological target: Histone deacetylase (Homo sapiens) (UniProt Q13547+O15379+Q9UBN7+Q92769+Q9UQL6+Q8WUI4+Q9BY41+Q96DB2+P56524+Q9UKV0+Q969S8); assay: Inhibition of HDAC in human HCT116 cells assessed as induction of histone H3 hyperacetylation at 2.5 to 5 uM after 24 to 48 hrs by Western blot analysis; type: cell-based; conditions: HCT-116
In short: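 HCT116 cells treated 24 h with compound at 2.5 or 5 μM alongside an untreated control; lysates probed by Western blot for acetylated histone H3.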

[18] = test system: HCT-116; assay: Induction of apoptosis in human HCT116 cells at 5 uM after 24 hrs by annexin V-FITC/propidium iodide staining-based flow cytometric analysis relative to control; type: functional
[19] = test system: HCT-116; assay: Induction of apoptosis in human HCT116 cells at 5 uM after 48 hrs by annexin V-FITC/propidium iodide staining-based flow cytometric analysis relative to control; type: functional

Row | SMILES | IC50 [1] [µM] | IC50 [2] [µM] | IC50 [3] [µM] | inhibition [4] | inhibition [5] | IC50 [6] [µM] | also measured
1 | CN1c2ccc(NCc3ccc(NC(=O)CCCCCCC(=O)NO)cc3)cc2C(=O)N2CCc3c([nH]c4ccc(O)cc34)C21 (centres undefined) | 13 | 2.1 | 14 | Active | Active | 0.03 | 
2 | CN1c2ccc(NCc3ccc(-c4noc(CCCCCCC(=O)NO)n4)cc3)cc2C(=O)N2CCc3c([nH]c4ccc(O)cc34)C21 (centres undefined) | 1.3 | 0.41 | 2.3 | Active | Active | 0.024 | Activity [7]: 22.59%; IC50 [8]: 2.5 µM; IC50 [9]: 0.013 µM; IC50 [10]: 0.071 µM; IC50 [11]: 0.275 µM; Activity [12]: 16.73%; Activity [13]: 2.68%; Activity [14]: 29.76%; Activity [15]: 42.14%; Activity [16]: 7.96%; inhibition [17]: Active
3 | CN1c2ccc(NCc3ccc(-c4nnc(CCCCCCC(=O)NO)o4)cc3)cc2C(=O)N2CCc3c([nH]c4ccc(O)cc34)C21 (centres undefined) | 6.1 | 9.7 | 5.7 | Active | Active | 0.089 | 
4 | CN1c2ccc(N)cc2C(=O)N2CCc3c([nH]c4ccc(O)cc34)C21 (centres undefined) | 0.47 | 0.43 | 0.49 | Active | Active |  | Activity [18]: 11.09%; Activity [19]: 16.39%
5 | CN1c2ccc(NCc3ccc(-c4nnc(CCCCC(=O)NO)o4)cc3)cc2C(=O)N2CCc3c([nH]c4ccc(O)cc34)C21 (centres undefined) | 26 | 4.9 | 30 | Active | Active | 0.093 | 
6 | CN1c2ccc(NCc3ccc(-c4noc(CCCCC(=O)NO)n4)cc3)cc2C(=O)N2CCc3c([nH]c4ccc(O)cc34)C21 (centres undefined) | 8.2 | 3.7 | 5.9 | Active | Active | 0.19 | 
7 | COc1ccc2[nH]c3c(c2c1)CCN1C(=O)c2cc(NC(=O)CCCCCC(=O)NO)ccc2N(C)C31 (centres undefined) | 68 | 35 | 58 | inactive | Active | > 10 | 
8 | COc1cc([C@@H]2c3cc4c(cc3[C@@H](O[C@@H]3O[C@@H]5CO[C@@H](C)O[C@H]5[C@H](O)[C@H]3O)[C@H]3COC(=O)[C@H]23)OCO4)cc(OC)c1O |  |  |  |  | Active |  | 
9 | CN1c2ccc(NCc3ccc(-c4nnc(CCCC(=O)NO)o4)cc3)cc2C(=O)N2CCc3c([nH]c4ccc(O)cc34)C21 (centres undefined) | > 168 | 11 | > 168 | Active | Active | > 10 | 
10 | COc1ccc2[nH]c3c(c2c1)CCN1C(=O)c2cc(NC(=O)CCCCC(=O)NO)ccc2N(C)C31 (centres undefined) | 62 | 22 | 36 | inactive | Active | 0.275 | 
11 | O=C(CCCCCCC(=O)Nc1ccccc1)NO [VORINOSTAT] |  |  |  |  |  |  | Activity [7]: 19.2%; Activity [12]: 6.34%; Activity [13]: 1.76%; Activity [14]: 11.37%; Activity [15]: 35.44%; Activity [16]: 15.64%
12 | CN1c2ccc(NCc3ccc(-c4noc(CCCC(=O)NO)n4)cc3)cc2C(=O)N2CCc3c([nH]c4ccc(O)cc34)C21 (centres undefined) | 6.7 | 3.5 | 16 | Active | Active | 0.321 | 

Reference: ChEMBL document CHEMBL3576845, “Discovery of Novel Multiacting Topoisomerase I/II and Histone Deacetylase Inhibitors” (ACS Med Chem Lett, 2015)
